Screening results from PubChem.
In the library only some 4.6% were active in any assay of this set; here they are far more common.
CHO parental Ca: ATP-evoked calcium signal inhibitors, parental CHO, primary screen, counter-screen for OX1R antagonist project, cell-based, fluorescence, Fluo-8 calcium dye | inhibition, % at 5.6 µM | 330,000 compounds, 0.63% hits | parental CHO-K1, ATP-induced calcium, Fluo-8 fluorescence | AID 463079, 2010;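 active = inhibition above that plate's mean sample inhibition plus 3 SD, cut at about 26% in these data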;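 also: 0% = ATP-challenged DMSO wells and 100% = DMSO wells without ATP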
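Assay system: untransfected parental CHO cell line. Also added: ATP agonist challenge. Dosing: one dose, 5.6 µM nominal. Measured by: Fluo-8 fluorescence. Read-out: % inhibition. Benchmarks: ATP wells versus no-ATP DMSO wells. Repeats: no replicates.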
TAAR1 ag: human TAAR1 agonists, primary screen, Fluo-8 calcium fluorescence, CHO RD-HGA16 cells. vehicle wells 0%, saturating PEA agonist 100%. activation, % at 3 µM. Trace amine-associated receptor 1 (Homo sapiens), Q96RJ0. 360,000 compounds, 0.99% hits;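 active = activation above the mean activation of all test compounds in the run plus 3 SD, cut at about 38% in these data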
Target sequence (Q96RJ0 whole entry, looked up): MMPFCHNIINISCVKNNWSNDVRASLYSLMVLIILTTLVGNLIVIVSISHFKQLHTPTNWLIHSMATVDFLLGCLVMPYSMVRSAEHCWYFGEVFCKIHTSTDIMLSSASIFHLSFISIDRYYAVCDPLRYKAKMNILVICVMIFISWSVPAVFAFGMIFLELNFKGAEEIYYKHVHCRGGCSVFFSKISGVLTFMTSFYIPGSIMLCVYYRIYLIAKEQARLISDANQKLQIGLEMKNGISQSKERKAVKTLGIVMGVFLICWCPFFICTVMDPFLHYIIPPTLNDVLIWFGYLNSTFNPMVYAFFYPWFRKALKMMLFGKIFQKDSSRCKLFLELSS
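Assay system: CHO-derived RD-HGA16 cells with stable Gα16 and human TAAR1; timing: 17-24 h seeding, 75 min 37 °C dye, 30 min RT; read-out: % activation from peak over basal fluorescence ratio, DMSO-to-PEA scaled; measured by: kinetic Fluo-8 calcium fluorescence; benchmarks: low control DMSO, high control PEA (EC100); doses: 3 µM single concentration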
TAAR1 antagonist: human TAAR1 antagonists, primary screen, Fluo-8 calcium fluorescence, CHO RD-HGA16 cells. Trace amine-associated receptor 1 (Homo sapiens), Q96RJ0. antagonist. inhibition, % at 3 µM. 360,000 compounds, 1.5% hits. AID 624466, 2012;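 active = inhibition above a per-plate cutoff, the mean inhibition of test compounds on that plate plus 3 SD, cut at about 49% in these data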;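 also: 0% = DMSO plus EC80 beta-PEA response and 100% = DMSO alone without agonist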
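test system = CHO RD-HGA16 cells bearing hTAAR1 | replication = singlicate | controls = DMSO-only wells and EC80 β-PEA-stimulated wells | reagent = EC80 β-phenethylamine stimulus | read-out basis = percent inhibition of PEA-evoked calcium signal, max/basal emission ratio | schedule = seeding 17-24 h prior, 75-min 37 °C, 30-min RT dye loading | signal = kinetic Fluo-8 calcium fluorescence measurement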
GPR7 antag: GPR7 receptor antagonists, primary screen, cell-based, fluorescence, single concentration; Neuropeptides B/W receptor type 1 (Homo sapiens), P48145; GPR7-expressing cells, fluorescence antagonist assay; inhibition, % at 4.4 µM; 290,000 compounds, 1.1% hits; AID 1861, 2009; in the data active = inhibition above about 16%, passing the limit was not always enough;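 also: cells stimulated with the agonist NPW; 0% = agonist with vehicle and 100% = vehicle without agonist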
Target sequence (P48145 whole entry, looked up): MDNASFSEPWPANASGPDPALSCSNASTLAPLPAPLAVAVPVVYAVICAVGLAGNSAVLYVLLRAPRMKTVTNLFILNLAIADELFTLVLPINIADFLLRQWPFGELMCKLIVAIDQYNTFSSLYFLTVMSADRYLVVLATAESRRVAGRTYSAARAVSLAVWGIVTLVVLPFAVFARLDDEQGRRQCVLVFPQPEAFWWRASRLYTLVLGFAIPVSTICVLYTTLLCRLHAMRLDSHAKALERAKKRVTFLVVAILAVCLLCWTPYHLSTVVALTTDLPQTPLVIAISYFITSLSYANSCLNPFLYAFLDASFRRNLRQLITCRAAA
OX1R antag-1: antagonists of human orexin 1 receptor (OX1R); inhibition, % at 6.6 µM; 330,000 compounds, 1.8% hits; OX1R-expressing cells, FRET antagonist read-out; Orexin/Hypocretin receptor type 1 (Homo sapiens), O43613; in the data active = inhibition mostly above about 38%, no sharp cut-off; inactive = mostly below about 40%;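 also: 0% = agonist challenge alone and 100% = reference antagonist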
OX1R antag-2: OX1R (HCRTR1) antagonists, primary screen, fluorescence, CHO/OX1R cells, Fluo-8 calcium, orexin A; Orexin/Hypocretin receptor type 1 (Homo sapiens), O43613; Fluo-8 calcium fluorescence; AID 434989, 2010; 330,000 compounds, 0.43% hits; inhibition, % at 5 µM;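 active = inhibition above its plate's threshold, mean inhibition of all tested compounds on the plate plus 3 SD, cut at about 37% in these data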;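 also: 0% = orexin A challenge wells and 100% = SB-334867-A antagonist wells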
* = called active by the depositor; x = no result shown.

SMILES | CHO parental Ca | TAAR1 ag | TAAR1 antagonist | GPR7 antag | OX1R antag-1 | OX1R antag-2
CC(=O)c1cccc(NC(=O)c2cccc3c(-c4cnn(C)c4)coc23)c1 | x | 14 | 55* | x | x | x
O=C(C(=O)N(Cc1ccccc1)Cc1ccccc1)c1c(-c2ccccc2)[nH]c2ccccc12 | x | 12 | 75* | x | x | x
CCc1ccc(OC(C)C(=O)Nc2ccc(S(=O)(=O)Nc3nccs3)cc2)cc1 (stereo unspecified) | 12 | 45* | 55* | 11 | 13 | 9
c1ccc(CCNc2ncnc3ccccc23)cc1 | 32* | 16 | 29 | 19 | 40 | 2
CN1CCN(c2ccccc2NC(=O)c2ccc([N+](=O)[O-])o2)CC1 | -18 | x | x | 16 | 71* | -23
Nc1nc(CSC(=S)N2CCOCC2)nc(Nc2ccccc2)n1 | -13 | 0 | -1 | -10 | 69* | 17
COc1cccc(NC(=O)COc2ccc(Br)c(C)c2)c1 | -4 | 1 | 2 | -4 | 7 | -1
Cc1ccc(S(=O)(=O)/N=C2/NC(=O)/C(=C/c3cc([N+](=O)[O-])ccc3O)S2)cc1 | 48* | 30 | 38 | 17 | 20 | 43*
COc1cccc(/C=N/NC(=O)c2nnn(-c3nonc3N)c2-c2cccs2)c1 | 8 | 18 | 4 | -4 | 19 | -8
CC(NC(=O)Cc1ccc(F)cc1)c1ccccc1 (stereo unspecified) | -22 | 7 | 4 | -11 | 11 | -19
CCn1nc(C)cc1-c1nnc(Sc2ncc([N+](=O)[O-])s2)n1C | 24 | 9 | 16 | -1 | 52* | 8
CC(=O)OC[C@@H]1CN(Cc2ccccc2)C[C@H](n2cnc3c(NCc4ccc(F)cc4)ncnc32)O1 | x | 6 | 9 | x | x | x
C[C@H](CO)N1C[C@H](C)[C@@H](CN(C)C(=O)Nc2ccccc2)Oc2c(NC(=O)Nc3ccccc3)cccc2C1=O | -9 | 6 | 50* | x | 0 | -16
CC(CCc1ccccc1)NC(=O)Cc1ccccc1 (stereo unspecified) | -11 | 11 | -1 | -8 | 10 | -15
COc1ccccc1CNC(=O)CN(c1ccc(C)cc1)S(=O)(=O)c1c(C)noc1C | -27 | 3 | 31 | -12 | 71* | 5
Cc1ccc(S(=O)(=O)Nc2ccccc2-c2ccccc2NS(=O)(=O)c2ccc(C)cc2)cc1 | -5 | 0 | 49* | 21 | 59 | -10
CC(C(=O)N1CCc2ccccc2C1)N(c1ccccc1)S(C)(=O)=O (stereo unspecified) | -17 | 4 | -3 | 0 | 4 | -19
O=C(/C=C/c1ccccc1)Nc1cccc(C(=O)NCc2ccccc2)c1 | x | 2 | -6 | x | x | x
CCOc1ccc(NC(=O)CCC(=O)NNC(=O)Nc2cccc(Cl)c2)cc1 | -15 | 43* | 6 | -7 | 5 | -9
COC(=O)c1cc(C(=O)OCC(=O)NC2CCCC2)cc([N+](=O)[O-])c1 | 1 | -2 | -11 | -7 | 34 | -13
COC(=O)N(C)C[C@H]1OCc2cn(nn2)CCCC(=O)N([C@H](C)CO)C[C@@H]1C | x | 0 | -14 | x | x | x
CCOc1ccccc1C(=O)Nc1cccc2cccnc12 | -18 | 4 | -20 | -7 | 44* | 10
CCOc1ccc(N2C(=O)CC(NCCc3ccncc3)C2=O)cc1 (stereo unspecified) | -8 | 9 | -1 | -11 | 11 | 10
CC(C)(C)C(=O)N1CCn2c1nc1ccccc12 | 10 | 0 | -28 | -4 | 1 | -3
CCNC(=O)C1CCCN(Cc2cc(-c3ccccc3)on2)CC1 (stereo unspecified) | x | 3 | -16 | x | x | x
SMILES | CHO parental Ca | TAAR1 ag | TAAR1 antagonist | GPR7 antag | OX1R antag-1 | OX1R antag-2
CCOC(=O)CSc1ccc(C(=O)NCCCN2CCOCC2)cc1[N+](=O)[O-] | 0 | 2 | -12 | -8 | 22 | -12
CCc1nc2ccc(C(=O)N(C)Cc3ccco3)cn2c1N(C)Cc1ccc(OC)cc1 | x | 1 | -8 | x | x | x
Cc1ccc(-c2nnc(Nc3ccc4c(c3)OCO4)c3ccccc23)cc1S(=O)(=O)NC(C)C | 31* | 3 | 24 | -2 | 38 | 38
COc1cc(/C=C(\C#N)c2nc3ccccc3s2)cc([N+](=O)[O-])c1O | x | 1 | 2 | 3 | x | x
CCCCN1C(=O)c2ccc(C(=O)OCC(=O)N3CCN(c4ccccc4)CC3)cc2C1=O | -24 | 2 | 5 | x | 2 | -26
C/C(=N\NC(=O)c1cc(Br)ccc1O)c1cccc(NC(=O)c2ccccc2F)c1 | -8 | 4 | -19 | -19 | 59* | -15
CON(C)C(=O)C(C)(C)CC#CCN(CC#Cc1ccccc1)S(=O)(=O)c1ccc(C)cc1 | x | 1 | 20 | x | x | x
Cc1ccc(S(=O)(=O)NCC2CCN(C(=O)C(=O)c3cc4ccccc4o3)CC2)cc1 | x | 0 | -21 | x | x | x
CC(C)(C)S(=O)(=O)N1Cc2cc(CO)ccc2[C@H]1CCO | x | 3 | -12 | x | x | x
O=c1nccc(N/N=C/c2ccccc2O)[nH]1 | x | 38* | -9 | -10 | x | x
COc1ccc(C(=O)N2CCN(c3nc4cc(C)ccc4cc3C#N)CC2)c(OC)c1 | -26 | 11 | 35 | -14 | 20 | -20
O=S(=O)(c1ccccc1)N1CCN(c2ccnc3cc(Cl)ccc23)CC1 | 89* | 6 | 39 | 11 | 29 | 38
C=CCn1c(O)c(N=Nc2ccccc2O)c2ccccc21 | 67* | 6 | 5 | x | 6 | 77*
COc1cccc(-c2ccc3c(c2)O[C@@H](CN(C)C(=O)C2CCOCC2)[C@H](C)CN([C@H](C)CO)S3(=O)=O)c1 | x | 2 | 15 | x | x | x
Cn1c(=O)c(C(=O)NCCO)c(O)c2ccccc21 | 1 | 10 | 7 | -12 | 17 | -10
Cc1cc(C=O)c(C)n1-c1ccc(N2CCCCC2)c([N+](=O)[O-])c1 | -12 | 12 | 4 | -4 | 17 | 13
CCOC(=O)c1cn(CC(=O)Nc2cccc(F)c2)nn1 | 5 | 4 | -4 | 11 | -4 | -4
CCn1c(O)c(N=NC(=O)CNC(=O)/C=C/c2ccco2)c2ccccc21 | -9 | 7 | -9 | -1 | 36* | -7
COc1ccc2c(c1)CCc1c(C(=O)Nc3ccc(OC)c(OC)c3)noc1-2 | -6 | 10 | 51* | -5 | 3 | -15
